From ChEMBL document CHEMBL1143370, “Effect of fluorination on the pharmacological profile of 11beta isomers of fulvestrant in breast carcinoma cells” (J Med Chem, 2009) come the findings set out here.

For assay [1], the target named is T1, Estrogen receptor (Homo sapiens) (UniProt P03372).
T1 sequence (whole entry): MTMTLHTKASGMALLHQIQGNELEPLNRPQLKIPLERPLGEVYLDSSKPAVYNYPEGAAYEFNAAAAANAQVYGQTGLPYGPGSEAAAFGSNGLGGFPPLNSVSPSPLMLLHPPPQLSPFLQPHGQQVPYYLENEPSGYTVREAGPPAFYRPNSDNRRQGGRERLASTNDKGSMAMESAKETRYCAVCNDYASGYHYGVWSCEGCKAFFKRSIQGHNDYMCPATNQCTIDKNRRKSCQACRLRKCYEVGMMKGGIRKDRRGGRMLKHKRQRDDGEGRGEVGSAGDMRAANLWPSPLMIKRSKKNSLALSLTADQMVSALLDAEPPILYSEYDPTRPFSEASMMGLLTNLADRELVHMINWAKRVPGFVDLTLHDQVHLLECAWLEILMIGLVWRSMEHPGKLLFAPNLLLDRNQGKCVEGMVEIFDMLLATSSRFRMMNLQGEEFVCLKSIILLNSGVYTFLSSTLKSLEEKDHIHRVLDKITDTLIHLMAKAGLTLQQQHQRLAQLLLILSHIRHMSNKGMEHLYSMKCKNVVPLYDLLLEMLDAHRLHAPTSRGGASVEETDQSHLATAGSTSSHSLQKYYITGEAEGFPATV
The experiment in a line: Binding affinity to estrogen receptor alpha in human MCF7 cells assessed as inhibition of [3H]E2 accumulation after 45 mins by whole cell competition binding assay. It is filed as cell-based. In outline: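 Intact MCF-7 cells incubated 45 min with [3H]E2 at 1 nM, alone (control) or with competitor at 1 nM to 1 µM; cellular [3H]E2 accumulation measured, with unlabeled E2 as reference.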

In assay [2] the target is T1, Estrogen receptor (Homo sapiens). The experiment in a line: Displacement of [3H]estradiol from human recombinant estrogen receptor alpha by radiometric assay relative to estradiol. In outline: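 Purified recombinant human ERα; competition with [3H]E2 binding at 0 °C; inhibition curves give relative binding affinity (RBA).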
A general note: Displacement assays read how much labelled ligand stays bound in the presence of the test substance.

Assay [3] deals with MCF7. The experiment in a line: Antiproliferative activity against estradiol-stimulated human MCF7 cells after 3 days at 10 nM by crystal violet staining. The format is functional, cell-based.
Assay [4] relates to MCF7. The experiment in a line: Down regulation of estrogen receptor alpha expression in human MCF7 cells at 100 nM after 24 hrs by immunofluorescence staining. The format is functional, cell-based. An outline of the steps:
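MCF-7 cells treated 24 h at 100 nM, untreated control; ERα shown by immunofluorescence with HC-20 antiserum, Texas Red labeling.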

For assay [5], the target named is T1, Estrogen receptor (Homo sapiens). The experiment in a line: Antiestrogenic activity at human recombinant estrogen receptor alpha assessed as inhibition of recruitment of LxxLL-containing coactivators after 30 mins by ELISA in presence of estradiol. On the technique in general: An ELISA detects its analyte on a solid surface through an enzyme-linked reagent.

For assay [6], the system named is MCF7. Description: Down regulation of estrogen receptor alpha expression in human MCF7 cells after 24 hrs by Western blot analysis. The format is functional, cell-based. In outline:
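MCF-7 breast carcinoma cells exposed to increasing concentrations of each compound for 24 h, with untreated control cultures kept in parallel. Equal amounts of solubilized protein were analysed for ERα by Western blotting. The experiment was done twice.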
A general note: In western blotting, separated proteins are transferred to a membrane and probed.

Assay [7] has as its system MCF7. The experiment in a line: Antiproliferative activity against human MCF7 cells after 3 days at 10 nM by crystal violet staining. It is filed as functional, cell-based.
The target of assay [8] is T1, Estrogen receptor (Homo sapiens). The experiment in a line: Antiestrogenic activity at human recombinant estrogen receptor alpha assessed as inhibition of recruitment of LxxLL-containing coactivators after 30 mins by ELISA in absence of estradiol.
The subject of assay [9] is MCF7. Description: Suppression of estradiol-induced down regulation of estrogen receptor alpha expression in human MCF7 cells at 1 uM after 24 hrs by Western blot analysis. It is filed as functional, cell-based. In outline:
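Western blot of ERα in MCF-7 cells after 24 h with compound at 1 µM, alone or with 10 nM E2; equal protein loading; experiment done twice.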

The test system of assay [10] is MCF7. Description: Suppression of estradiol-induced down regulation of estrogen receptor alpha expression in human MCF7 cells at 1 uM after 24 hrs by immunofluorescence staining. It is filed as functional, cell-based. An outline of the steps: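 ERα immunofluorescence (HC-20 antiserum, Texas Red) in MCF-7 cells after 24 h with E2 at 1 nM and/or compound at 1 µM; untreated control included.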

Assay [11] deals with MCF7. The experiment in a line: Down regulation of estrogen receptor alpha expression in human MCF7 cells after 24 hrs by Western blot analysis in presence of 3,17beta-dihydroxy-11beta-[4,4,5,5,6,6,7,7-octafluoro-9-(4,4,5,5,5-pentafluoropentane-1-sulfinyl)nonyl]estra-1,3,5(10)-triene. The format is functional, cell-based. In outline: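 MCF-7 cells exposed 24 h to increasing concentrations, untreated cultures run in parallel; equal amounts of solubilized protein Western blotted for ERα; experiment done twice.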

Active and inactive are the calls of the source. The calls are words filed in the database; no cut-off is given here.

For the compound `C[C@]12C[C@H](CCCCCCCCC[S+]([O-])CCCC(F)(F)C(F)(F)F)[C@@H]3c4ccc(O)cc4CC[C@H]3[C@@H]1CC[C@@H]2O` (stereo partly specified), the outcome (in assay [1]; in the assay with MCF7 [3]; in the assay with MCF7 [4]; in assay [5]; in the assay on MCF7 [6]; with MCF7 [7]) was Active. In addition, the outcome in [8] was Active. The relative binding affinity (RBA) in assay [2] is 6.

As to `C[C@]12C[C@H](CCCC(F)(F)C(F)(F)C(F)(F)C(F)(F)CC[S+]([O-])CCCC(F)(F)C(F)(F)F)[C@@H]3c4ccc(O)cc4CC[C@H]3[C@@H]1CC[C@@H]2O` (stereo partly specified), the outcome (in the assay with MCF7 [9]; in the assay with MCF7 [10]; in assay [5]; in the assay on MCF7 [7]; in [8]) was Active. For the same compound, the relative binding affinity (RBA) in assay [2] was determined as 2. Also, the result with MCF7 [4] and in the assay with MCF7 [11] was inactive.

`C[C@]12CC[C@@H]3c4ccc(O)cc4C[C@@H](CCCCCCCCC[S+]([O-])CCCC(F)(F)C(F)(F)F)[C@H]3[C@@H]1CC[C@@H]2O` (stereo partly specified): in assay [2], the relative binding affinity (RBA) stood at 10. Also, the result in the assay with MCF7 [3], with MCF7 [4], in the assay with MCF7 [6] and in the assay with MCF7 [7] was Active.
